Test results as given in the M2OR odorant receptor database.
Substitutions are numbered along the chain they refer to.

What was measured:
Settings in all cases: stereoisomer not certain
[1] = tested on: T1, OR2C3
T1 sequence (whole entry): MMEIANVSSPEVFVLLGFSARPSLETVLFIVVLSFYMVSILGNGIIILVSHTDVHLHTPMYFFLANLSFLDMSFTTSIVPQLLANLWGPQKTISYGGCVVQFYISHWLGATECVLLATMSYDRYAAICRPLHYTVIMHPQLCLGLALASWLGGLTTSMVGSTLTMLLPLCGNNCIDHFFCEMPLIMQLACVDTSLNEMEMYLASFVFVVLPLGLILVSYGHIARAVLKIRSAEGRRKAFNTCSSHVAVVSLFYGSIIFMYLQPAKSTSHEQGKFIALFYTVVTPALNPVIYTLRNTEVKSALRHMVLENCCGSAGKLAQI
Summary of the method: (§1)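 Transient luciferase assays in mammalian cell lines were common, though methods varied by source. The values come from published papers and their supplementary material, with extra details from the original authors when needed. Responsive refers to a measured signal the original authors judged statistically different from baseline, and non-responsive (inactive) to the remainder.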

[2] = tested on: T2, OR2C3; remark: listed apart in the source
T2 sequence (whole entry): T1 sequence (whole entry) with A20T, V289L
Summary of the method: as §1

[3] = molecular target: T3, OR2D2 (Homo sapiens) (UniProt Q9H210)
T3 sequence (whole entry): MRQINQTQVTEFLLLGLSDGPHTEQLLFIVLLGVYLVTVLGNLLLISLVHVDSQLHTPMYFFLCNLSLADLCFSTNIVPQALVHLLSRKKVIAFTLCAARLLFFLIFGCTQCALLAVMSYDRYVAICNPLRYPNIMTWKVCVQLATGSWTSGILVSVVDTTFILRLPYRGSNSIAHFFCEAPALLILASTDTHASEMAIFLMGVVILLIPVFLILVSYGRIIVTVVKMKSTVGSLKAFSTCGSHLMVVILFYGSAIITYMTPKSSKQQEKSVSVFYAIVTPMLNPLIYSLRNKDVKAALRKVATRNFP
Summary of the method: as §1

[4] = tested on: T4, OR2D2 S148P I163T M202T
T4 sequence (whole entry): T3 sequence (whole entry) with S148P, I163T, M202T
Summary of the method: as §1

[5] = molecular target: T5, OR2D3 (Homo sapiens) (UniProt Q8NGH3)
T5 sequence (whole entry): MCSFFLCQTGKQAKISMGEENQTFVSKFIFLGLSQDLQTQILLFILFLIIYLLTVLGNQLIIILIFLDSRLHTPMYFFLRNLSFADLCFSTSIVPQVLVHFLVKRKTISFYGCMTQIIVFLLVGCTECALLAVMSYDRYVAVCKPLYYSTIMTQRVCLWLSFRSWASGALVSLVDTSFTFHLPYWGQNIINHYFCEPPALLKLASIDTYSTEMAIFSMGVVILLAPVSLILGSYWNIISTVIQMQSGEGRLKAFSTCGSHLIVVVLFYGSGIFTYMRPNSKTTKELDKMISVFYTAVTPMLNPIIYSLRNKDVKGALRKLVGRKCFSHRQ
Summary of the method: as §1

[6] = tested on: T6, OR2D3 R155W
T6 sequence (whole entry): T5 sequence (whole entry) with R155W
Summary of the method: as §1

[7] = molecular target: T7, OR2F1 (Homo sapiens) (UniProt Q13607)
T7 sequence (whole entry): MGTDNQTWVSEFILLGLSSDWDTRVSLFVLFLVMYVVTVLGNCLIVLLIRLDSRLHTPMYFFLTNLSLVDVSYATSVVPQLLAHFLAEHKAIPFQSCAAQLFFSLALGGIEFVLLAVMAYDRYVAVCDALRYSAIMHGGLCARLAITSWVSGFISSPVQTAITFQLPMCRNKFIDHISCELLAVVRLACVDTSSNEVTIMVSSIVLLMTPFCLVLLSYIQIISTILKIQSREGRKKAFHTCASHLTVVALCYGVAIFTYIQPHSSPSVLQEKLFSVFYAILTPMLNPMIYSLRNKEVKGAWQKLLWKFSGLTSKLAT
Summary of the method: as §1

[8] = molecular target: T8, OR2F2 (Homo sapiens) (UniProt O95006)
T8 sequence (whole entry): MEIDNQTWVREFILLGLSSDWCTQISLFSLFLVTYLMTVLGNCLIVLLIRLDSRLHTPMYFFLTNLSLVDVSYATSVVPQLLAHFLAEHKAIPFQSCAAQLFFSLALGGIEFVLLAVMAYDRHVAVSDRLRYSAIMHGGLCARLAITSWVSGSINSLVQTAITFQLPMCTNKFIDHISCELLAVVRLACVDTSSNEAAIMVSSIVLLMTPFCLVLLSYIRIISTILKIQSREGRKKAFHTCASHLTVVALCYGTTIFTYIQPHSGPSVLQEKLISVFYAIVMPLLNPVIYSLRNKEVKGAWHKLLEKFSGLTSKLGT
Summary of the method: as §1

[9] = molecular target: T9, OR2G2 (Homo sapiens) (UniProt Q8NGZ5)
T9 sequence (whole entry): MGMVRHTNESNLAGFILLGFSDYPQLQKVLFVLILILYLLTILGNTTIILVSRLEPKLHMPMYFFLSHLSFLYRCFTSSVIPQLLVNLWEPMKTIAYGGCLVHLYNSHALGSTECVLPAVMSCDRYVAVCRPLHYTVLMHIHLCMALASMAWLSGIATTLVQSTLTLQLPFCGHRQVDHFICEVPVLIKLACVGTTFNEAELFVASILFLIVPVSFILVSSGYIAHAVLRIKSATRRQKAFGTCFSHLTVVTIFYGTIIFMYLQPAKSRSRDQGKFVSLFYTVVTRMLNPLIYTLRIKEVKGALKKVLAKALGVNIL
Summary of the method: as §1

[10] = tested on: T10, OR2G2 L167P R236G
T10 sequence (whole entry): T9 sequence (whole entry) with L167P, R236G
Summary of the method: as §1

[11] = molecular target: T11, OR2G3 (Homo sapiens) (UniProt Q8NGZ4)
T11 sequence (whole entry): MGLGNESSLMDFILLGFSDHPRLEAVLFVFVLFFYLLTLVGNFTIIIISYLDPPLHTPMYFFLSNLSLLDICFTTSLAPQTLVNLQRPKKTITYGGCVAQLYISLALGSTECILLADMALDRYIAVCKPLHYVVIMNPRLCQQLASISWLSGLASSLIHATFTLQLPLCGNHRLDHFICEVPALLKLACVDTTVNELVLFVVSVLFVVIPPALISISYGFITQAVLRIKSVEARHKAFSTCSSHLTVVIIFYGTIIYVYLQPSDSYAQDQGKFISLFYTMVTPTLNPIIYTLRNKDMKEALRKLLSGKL
Summary of the method: as §1

[12] = tested on: T12, OR2G3 I289V
T12 sequence (whole entry): T11 sequence (whole entry) with I289V
Summary of the method: as §1

[13] = molecular target: T13, OR2G6 (Homo sapiens) (UniProt Q5TZ20)
T13 sequence (whole entry): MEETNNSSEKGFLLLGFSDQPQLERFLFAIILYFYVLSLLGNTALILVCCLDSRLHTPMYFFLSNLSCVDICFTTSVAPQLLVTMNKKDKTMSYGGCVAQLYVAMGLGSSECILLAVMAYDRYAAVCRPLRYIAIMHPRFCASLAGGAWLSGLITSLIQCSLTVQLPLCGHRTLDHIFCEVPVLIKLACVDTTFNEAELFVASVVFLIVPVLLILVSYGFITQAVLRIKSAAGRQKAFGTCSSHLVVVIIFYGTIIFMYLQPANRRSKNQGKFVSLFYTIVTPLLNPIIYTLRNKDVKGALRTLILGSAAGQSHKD
Summary of the method: as §1

[14] = molecular target: T14, OR2H1 (Homo sapiens) (UniProt Q9GZK4)
T14 sequence (whole entry): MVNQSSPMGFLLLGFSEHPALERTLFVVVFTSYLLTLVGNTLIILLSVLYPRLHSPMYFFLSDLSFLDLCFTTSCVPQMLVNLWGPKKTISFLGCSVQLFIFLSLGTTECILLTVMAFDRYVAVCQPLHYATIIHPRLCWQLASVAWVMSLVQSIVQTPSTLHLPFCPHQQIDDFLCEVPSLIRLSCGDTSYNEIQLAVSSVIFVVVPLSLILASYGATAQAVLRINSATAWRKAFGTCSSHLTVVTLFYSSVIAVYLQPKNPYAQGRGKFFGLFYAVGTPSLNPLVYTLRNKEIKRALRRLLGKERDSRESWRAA
Summary of the method: as §1

[15] = molecular target: T15, OR2H2 (Homo sapiens) (UniProt O95918)
T15 sequence (whole entry): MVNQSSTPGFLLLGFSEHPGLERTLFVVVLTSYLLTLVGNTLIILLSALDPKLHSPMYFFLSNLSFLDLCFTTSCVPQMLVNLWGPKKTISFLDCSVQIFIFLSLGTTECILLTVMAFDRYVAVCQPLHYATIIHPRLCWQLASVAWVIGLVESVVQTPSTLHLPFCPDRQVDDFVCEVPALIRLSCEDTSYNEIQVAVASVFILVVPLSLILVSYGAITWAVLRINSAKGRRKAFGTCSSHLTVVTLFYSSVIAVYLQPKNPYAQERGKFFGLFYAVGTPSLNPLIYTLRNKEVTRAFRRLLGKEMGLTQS
Summary of the method: as §1

[16] = molecular target: T16, OR2C3 (Homo sapiens) (UniProt Q8N628)
T16 sequence (whole entry): T1 sequence (whole entry) with A20T, S68P, V289L
Summary of the method: as §1

[17] = tested on: T17, OR2C1
T17 sequence (whole entry): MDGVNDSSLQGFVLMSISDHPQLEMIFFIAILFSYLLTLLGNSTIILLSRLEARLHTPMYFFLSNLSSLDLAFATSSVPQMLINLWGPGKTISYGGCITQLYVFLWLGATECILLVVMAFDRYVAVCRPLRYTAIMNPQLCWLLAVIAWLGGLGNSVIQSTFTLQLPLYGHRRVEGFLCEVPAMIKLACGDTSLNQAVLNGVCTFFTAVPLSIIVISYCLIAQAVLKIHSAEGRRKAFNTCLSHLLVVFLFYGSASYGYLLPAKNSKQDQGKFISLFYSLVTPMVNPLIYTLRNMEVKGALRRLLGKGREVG
Summary of the method: as §1

Measured: odorant receptor agonist call;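 note: active if original authors judged signal statistically different from baseline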

Cc1cnc(C)c(C)n1
inactive: [1] | [2] | [3] | [4] | [5] | [6] | [7] | [8] | [9] | [10] | [11] | [12] | [13] | [14] | [15]

CCCCCCC=CCCC=O
inactive: [16] | [3] | [4] | [5] | [6] | [7] | [8] | [9] | [10] | [11] | [12] | [13] | [14] | [15]

CC(CO)CS (configuration not stated)
inactive: [16] | [3] | [5] | [7] | [8] | [9] | [11] | [13] | [14] | [15]

c1coc(CSSCc2ccco2)c1
inactive: [17]

CC(C)=CCCC(C)=CCO
inactive: [9]

CCC1OC(C)=C(O)C1=O (configuration not stated)
inactive: [1] | [2] | [3] | [4] | [5] | [6] | [7] | [8] | [9] | [10] | [11] | [12] | [13] | [14] | [15]

C=CC(C)(O)CCC=C(C)CCC=C(C)C (configuration not stated)
inactive: [9]
